Assay results as given in ChEMBL document CHEMBL1148356, “Synthesis and biological evaluation of 3-heterocyclyl-7,8,9,10-tetrahydro-(7,10-ethano)-1,2,4-triazolo[3,4-a]phthalazines and analogues as subtype-selective inverse agonists for the GABA(A)alpha5 benzodiazepine binding site” (J Med Chem, 2004).

Assays:
[1] = target: T1, GABA-A receptor; alpha-5/beta-3/gamma-2 (Homo sapiens, UniProt P18507+P28472+P31644); experiment: Binding affinity towards human alpha-5-beta-3-gamma-2 GABA-A receptor using [3H]Ro-151788 expressed in L(tk-) cells; assay type: cell-based
T1 sequence (P18507 whole entry): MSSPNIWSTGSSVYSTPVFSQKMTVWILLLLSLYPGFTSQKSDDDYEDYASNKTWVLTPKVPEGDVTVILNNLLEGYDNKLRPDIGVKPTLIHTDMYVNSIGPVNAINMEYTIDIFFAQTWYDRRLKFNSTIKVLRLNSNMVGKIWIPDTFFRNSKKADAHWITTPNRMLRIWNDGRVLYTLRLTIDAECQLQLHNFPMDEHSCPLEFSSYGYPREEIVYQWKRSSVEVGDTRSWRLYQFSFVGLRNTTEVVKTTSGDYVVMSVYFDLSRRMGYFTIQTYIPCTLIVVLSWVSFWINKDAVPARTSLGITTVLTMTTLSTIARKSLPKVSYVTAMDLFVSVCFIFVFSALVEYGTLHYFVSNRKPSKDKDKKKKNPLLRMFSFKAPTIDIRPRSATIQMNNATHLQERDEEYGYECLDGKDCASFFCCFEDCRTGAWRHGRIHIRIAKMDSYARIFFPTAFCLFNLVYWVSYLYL
T1 sequence (P28472 whole entry): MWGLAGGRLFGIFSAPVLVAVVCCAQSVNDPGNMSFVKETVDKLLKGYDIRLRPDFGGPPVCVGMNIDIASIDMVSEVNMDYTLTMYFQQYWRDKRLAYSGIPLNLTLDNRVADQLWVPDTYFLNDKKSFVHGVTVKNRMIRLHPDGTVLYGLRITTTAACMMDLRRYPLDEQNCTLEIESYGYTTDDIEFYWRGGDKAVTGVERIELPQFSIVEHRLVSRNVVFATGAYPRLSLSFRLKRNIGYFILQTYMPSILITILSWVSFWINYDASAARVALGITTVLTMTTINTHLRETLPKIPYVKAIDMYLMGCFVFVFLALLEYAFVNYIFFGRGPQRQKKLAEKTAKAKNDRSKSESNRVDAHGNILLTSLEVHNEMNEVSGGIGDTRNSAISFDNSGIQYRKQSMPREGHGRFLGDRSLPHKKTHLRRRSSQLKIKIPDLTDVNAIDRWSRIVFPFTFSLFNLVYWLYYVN
T1 sequence (P31644 whole entry): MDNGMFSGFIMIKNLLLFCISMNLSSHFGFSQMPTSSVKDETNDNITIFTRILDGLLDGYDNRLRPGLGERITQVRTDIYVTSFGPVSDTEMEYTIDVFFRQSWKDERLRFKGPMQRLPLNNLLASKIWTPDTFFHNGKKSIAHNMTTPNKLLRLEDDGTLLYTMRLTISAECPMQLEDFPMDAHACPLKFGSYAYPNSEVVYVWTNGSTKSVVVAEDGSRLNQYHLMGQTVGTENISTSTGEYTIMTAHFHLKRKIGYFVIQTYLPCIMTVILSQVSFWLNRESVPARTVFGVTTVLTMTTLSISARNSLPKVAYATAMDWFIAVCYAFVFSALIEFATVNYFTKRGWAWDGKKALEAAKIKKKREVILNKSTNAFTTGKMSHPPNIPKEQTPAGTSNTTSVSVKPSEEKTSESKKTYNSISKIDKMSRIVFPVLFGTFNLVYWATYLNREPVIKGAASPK

[2] = target: T2, GABA-A receptor; alpha-2/beta-3/gamma-2 (Homo sapiens, UniProt P18507+P28472+P47869); experiment: Binding affinity towards human gamma-aminobutyric-acid A receptor alpha-2-beta-3-gamma-2 using [3H]Ro-151788 expressed in L(tk-) cells; assay type: cell-based
T2 sequence (P18507 whole entry): T1 sequence (P18507 whole entry)
T2 sequence (P28472 whole entry): T1 sequence (P28472 whole entry)
T2 sequence (P47869 whole entry): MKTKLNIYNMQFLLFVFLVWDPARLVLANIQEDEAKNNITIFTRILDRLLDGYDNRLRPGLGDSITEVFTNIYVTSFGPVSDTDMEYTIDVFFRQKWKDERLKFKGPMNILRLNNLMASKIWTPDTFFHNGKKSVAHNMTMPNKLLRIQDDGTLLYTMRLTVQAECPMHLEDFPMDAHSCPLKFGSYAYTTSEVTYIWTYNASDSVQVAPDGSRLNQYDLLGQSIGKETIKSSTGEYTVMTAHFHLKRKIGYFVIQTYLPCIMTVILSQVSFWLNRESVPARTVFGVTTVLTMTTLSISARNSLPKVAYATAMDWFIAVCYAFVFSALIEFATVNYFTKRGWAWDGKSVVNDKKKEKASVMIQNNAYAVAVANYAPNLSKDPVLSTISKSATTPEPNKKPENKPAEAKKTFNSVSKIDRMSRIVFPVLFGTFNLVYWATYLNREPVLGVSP

[3] = target: T3, GABA-A receptor; alpha-3/beta-3/gamma-2 (Homo sapiens, UniProt P18507+P28472+P34903); experiment: Binding affinity towards human gamma-aminobutyric-acid A receptor alpha-3-beta-3-gamma-2 using [3H]Ro-151788 expressed in L(tk-) cells; assay type: cell-based
T3 sequence (P18507 whole entry): T1 sequence (P18507 whole entry)
T3 sequence (P28472 whole entry): T1 sequence (P28472 whole entry)
T3 sequence (P34903 whole entry): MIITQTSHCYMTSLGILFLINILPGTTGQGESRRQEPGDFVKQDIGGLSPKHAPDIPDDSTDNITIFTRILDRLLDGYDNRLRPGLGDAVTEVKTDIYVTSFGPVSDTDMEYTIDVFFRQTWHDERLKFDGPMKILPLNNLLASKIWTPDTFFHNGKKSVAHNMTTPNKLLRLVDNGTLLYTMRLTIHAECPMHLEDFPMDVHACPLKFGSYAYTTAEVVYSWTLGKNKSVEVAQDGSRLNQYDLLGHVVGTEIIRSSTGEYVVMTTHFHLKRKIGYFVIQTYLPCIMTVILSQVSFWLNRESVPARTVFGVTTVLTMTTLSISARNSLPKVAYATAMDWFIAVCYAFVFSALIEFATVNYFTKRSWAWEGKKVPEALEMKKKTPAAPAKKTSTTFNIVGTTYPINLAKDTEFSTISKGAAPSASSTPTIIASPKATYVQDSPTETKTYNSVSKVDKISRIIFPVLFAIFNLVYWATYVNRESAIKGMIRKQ

[4] = target: T4, GABA-A receptor; alpha-1/beta-3/gamma-2 (Homo sapiens, UniProt P14867+P18507+P28472); experiment: Binding affinity towards human alpha-1-beta-3-gamma-2 GABA-A receptor using [3H]Ro-151788 expressed in L(tk-) cells; assay type: cell-based
T4 sequence (P14867 whole entry): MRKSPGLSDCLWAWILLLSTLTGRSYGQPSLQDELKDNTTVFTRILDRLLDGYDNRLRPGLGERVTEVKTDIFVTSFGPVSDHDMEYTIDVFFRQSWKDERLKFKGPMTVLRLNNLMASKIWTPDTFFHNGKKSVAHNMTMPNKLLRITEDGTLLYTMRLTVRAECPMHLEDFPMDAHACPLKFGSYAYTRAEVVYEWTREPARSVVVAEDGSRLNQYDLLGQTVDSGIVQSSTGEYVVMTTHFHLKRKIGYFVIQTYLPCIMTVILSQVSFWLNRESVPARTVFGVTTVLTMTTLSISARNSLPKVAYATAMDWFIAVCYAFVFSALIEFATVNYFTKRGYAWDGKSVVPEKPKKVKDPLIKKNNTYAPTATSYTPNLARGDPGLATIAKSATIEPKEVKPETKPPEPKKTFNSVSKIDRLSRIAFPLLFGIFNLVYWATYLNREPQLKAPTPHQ
T4 sequence (P18507 whole entry): T1 sequence (P18507 whole entry)
T4 sequence (P28472 whole entry): T1 sequence (P28472 whole entry)

[5] = target: GABA-A receptor; alpha-3/beta-3/gamma-2 (Homo sapiens) (UniProt P18507+P28472+P34903); experiment: Percent change in electrophysiological response in Xenopus oocytes expressing Alpha3-beta3-gamma2 GABA-A receptor; assay type: functional, cell-based; conditions: Oocyte
Summary of the method: (§1)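 Two-electrode voltage clamp on Xenopus oocytes injected with human GABA-A subunit cDNAs, 24-72 h expression, perfused with modified Barth's medium at pH 7.5, clamped between -40 and -70 mV. The GABA EC20 was titrated against a 3 mM GABA maximum. […] Result is % change of control current, mean ± SE of ≥4 oocytes.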

[6] = target: GABA-A receptor; alpha-5/beta-3/gamma-2 (Homo sapiens) (UniProt P18507+P28472+P31644); experiment: Percent change in electrophysiological response in Xenopus oocytes expressing Alpha-5-beta-3-gamma-2 GABA-A receptor; assay type: functional, cell-based; conditions: Oocyte; summary of the method: as §1
[7] = target: GABA-A receptor; alpha-1/beta-3/gamma-2 (Homo sapiens) (UniProt P14867+P18507+P28472); experiment: Percent change in electrophysiological response in Xenopus oocytes expressing Alpha1-beta3-gamma2 GABA-A receptor; assay type: functional, cell-based; conditions: Oocyte; summary of the method: as §1
[8] = target: GABA-A receptor; alpha-2/beta-3/gamma-2 (Homo sapiens) (UniProt P18507+P28472+P47869); experiment: Percent change in electrophysiological response in Xenopus oocytes expressing Alpha2-beta3-gamma2 GABA-A receptor; assay type: functional, cell-based; conditions: Oocyte; summary of the method: as §1

SMILES | Ki [1] [nM] | Ki [2] [nM] | Ki [3] [nM] | Ki [4] [nM] | Efficacy [5] [%] | Efficacy [6] [%] | Efficacy [7] [%] | Efficacy [8] [%]
Cc1cccc(COc2nn3c(-c4ccccn4)nnc3c3c2C2CCC3CC2)n1 | 15.3 | 227 | 104 | 518 |  |  |  | 
Cc1cccc(COc2nn3c(-c4cc(C)on4)nnc3c3c2C2CCC3C2)n1 (configuration not stated) | 8.9 | 38.4 | 33.5 | 147 | 11 | -24 |  | 
Cc1noc(-c2nnc3c4c(c(OCc5ncc[nH]5)nn23)C2CCC4CC2)n1 | 3.8 | 35.9 | 19.4 | 159 |  | -26 |  | 
Cc1cccc(COc2nn3c(-c4ccsc4)nnc3c3c2C2CCC3CC2)n1 |  |  |  |  |  | 7 |  | 
Cc1cccc(COc2nn3c(-c4csc(C)n4)nnc3c3c2C2CCC3CC2)n1 | 58 | > 1000 | > 1000 | > 1000 |  |  |  | 
Cc1ccc(-c2nc3ccc(C)cn3c2CC(=O)N(C)C)cc1 [ZOLPIDEM] | > 10000 | 255 | 609 |  | 142 |  | 133 | 187
CCc1noc(-c2nnc3c4c(c(OCc5cccc(C)n5)nn23)C2CCC4CC2)n1 | 3.5 | 34 | 21 | 171 |  |  |  | 
Cc1nc(-c2nnc3c4c(c(OCc5cccc[n+]5[O-])nn23)C2CCC4CC2)[o+][n-]1 | 3.9 | 15.4 | 14.7 | 74.3 |  |  |  | 
Cc1cc(-c2nnc3c4c(c(OCc5ccccn5)nn23)C2CCC4C2)no1 (configuration not stated) | 5.5 | 19.7 | 17.6 | 57.7 | 0.6 | -13 |  | 
Cc1noc(-c2nnc3c4c(c(OCc5ccccn5)nn23)C2CCC4CC2)n1 | 0.77 | 8.5 | 3.9 | 28.2 |  | -38 |  | 
Cc1cccc(COc2nn3c(-c4ncn(C)n4)nnc3c3c2C2CCC3CC2)n1 | 214 | > 1000 | > 1000 | > 1000 |  |  |  | 
Cc1cccc(COc2nn3c(-c4coc(C)n4)nnc3c3c2C2CCC3CC2)n1 | 6.8 | 57 | 46 | 280 |  |  |  | 
Cc1cccc(COc2nn3c(-c4nc(-c5ccncc5)no4)nnc3c3c2C2CCC3CC2)n1 | 2.1 | 209 | 26.4 | > 1000 |  |  |  | 
Cc1cccc(COc2nn3c(-c4nc(-c5ccccc5)no4)nnc3c3c2C2CCC3CC2)n1 | 19.2 | 203 | 227 | > 1000 |  |  |  | 
Cc1cccc(COc2nn3c(-c4nc(-c5cccnc5)no4)nnc3c3c2C2CCC3CC2)n1 | 3.3 | 166 | 69.6 | > 1000 |  |  |  | 
Cc1cccc(COc2nn3c(-c4cccs4)nnc3c3c2C2CCC3CC2)n1 | 4 | 66 | 22 | 115 |  |  |  | 
Cc1cccc(COc2nn3c(-c4ccoc4)nnc3c3c2C2CCC3CC2)n1 |  |  |  |  | -4 | -24 | 27 | -5
Cc1cccc(COc2nn3c(-c4ccco4)nnc3c3c2C2CCC3CC2)n1 | 13 | 275 | 116 | 1000 |  |  |  | 
Cc1cccc(COc2nn3c(-c4ncnn4C)nnc3c3c2C2CCC3CC2)n1 | 253 | > 1000 | > 1000 | > 1000 |  |  |  | 
Cc1cccc(COc2nn3c(-c4cc(C)on4)nnc3c3ccccc23)n1 |  |  |  |  | 3 | -15 | 15 | 12
Cc1cccc(COc2nn3c(-c4nc(C(C)C)no4)nnc3c3c2C2CCC3CC2)n1 | 6.5 | 68.4 | 83.9 | > 1000 |  |  |  | 
Cc1noc(-c2nnc3c4c(c(OCc5cccnc5)nn23)C2CCC4CC2)n1 | 0.93 | 5.7 | 4.2 | 26.8 |  |  |  | 
Cc1noc(-c2nnc3c4c(c(OCc5ccc(C)c(C)n5)nn23)C2CCC4CC2)n1 | 0.39 | 9.8 | 8.6 | 48.6 | -21 | -25 | 1 | 
Cc1cc(-c2nnc3c4c(c(OCc5ccccn5)nn23)CCCC4)no1 |  | 3.5 | 1.6 | 4.2 | -15 | -23 | 0.4 | -6
Cc1noc(-c2nnc3c4c(c(OCc5ccccc5C#N)nn23)C2CCC4CC2)n1 | 0.44 | 2.9 | 1.7 | 17.5 |  | -45 |  | 
